Activity calls are given as the source filed them. The calls are words filed in the database; no cut-off is given here.
How the values were obtained:
[1] = molecular target: T1, Muscarinic acetylcholine receptor M1 (Homo sapiens) (UniProt P11229); assay: Agonist activity at human cloned muscarinic M1 receptor expressed in CHO cells assessed as effect on calcium mobilization by FLIPR; format: functional, cell-based
T1 sequence (whole entry): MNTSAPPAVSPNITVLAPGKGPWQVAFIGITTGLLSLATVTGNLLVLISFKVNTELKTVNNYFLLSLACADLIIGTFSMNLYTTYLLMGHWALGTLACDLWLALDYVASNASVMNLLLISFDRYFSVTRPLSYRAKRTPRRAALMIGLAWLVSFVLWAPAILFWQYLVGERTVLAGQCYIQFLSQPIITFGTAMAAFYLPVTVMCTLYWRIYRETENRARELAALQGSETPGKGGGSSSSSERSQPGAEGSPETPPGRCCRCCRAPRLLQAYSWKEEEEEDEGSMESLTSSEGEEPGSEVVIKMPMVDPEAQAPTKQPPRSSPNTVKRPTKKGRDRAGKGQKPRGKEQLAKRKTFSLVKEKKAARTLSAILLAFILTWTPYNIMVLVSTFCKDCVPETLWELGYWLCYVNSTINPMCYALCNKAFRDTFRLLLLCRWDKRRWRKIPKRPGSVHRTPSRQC
Summary of the method: (§1)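 CHO cells stably carrying cloned human M1, M2 or M3 receptor; compound applied alone and checked for direct receptor stimulation, read as calcium mobilization on a standard FLIPR protocol.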

[2] = molecular target: T2, Muscarinic acetylcholine receptor M3 (Homo sapiens, UniProt P20309); assay: Antagonist activity against human cloned muscarinic M3 receptor expressed in CHO cells assessed as inhibition of acetylcholine-induced calcium mobilization by FLIPR; format: functional, cell-based
[3] = molecular target: T3, Muscarinic acetylcholine receptor M1 (Homo sapiens, UniProt P11229); assay: Antagonist activity against human cloned muscarinic M1 receptor expressed in CHO cells assessed as inhibition of acetylcholine-induced calcium mobilization by FLIPR; format: functional, cell-based
T3 sequence (P11229 whole entry): T1 sequence (whole entry)

[4] = molecular target: T2, Muscarinic acetylcholine receptor M3; assay: Agonist activity at human cloned muscarinic M3 receptor expressed in CHO cells assessed as effect on calcium mobilization by FLIPR; format: functional, cell-based; summary of the method: as §1
[5] = molecular target: T4, Muscarinic acetylcholine receptor M2 (Homo sapiens) (UniProt P08172); assay: Agonist activity at human cloned muscarinic M2 receptor expressed in CHO cells assessed as effect on calcium mobilization by FLIPR; format: functional, cell-based; summary of the method: as §1
T4 sequence (whole entry): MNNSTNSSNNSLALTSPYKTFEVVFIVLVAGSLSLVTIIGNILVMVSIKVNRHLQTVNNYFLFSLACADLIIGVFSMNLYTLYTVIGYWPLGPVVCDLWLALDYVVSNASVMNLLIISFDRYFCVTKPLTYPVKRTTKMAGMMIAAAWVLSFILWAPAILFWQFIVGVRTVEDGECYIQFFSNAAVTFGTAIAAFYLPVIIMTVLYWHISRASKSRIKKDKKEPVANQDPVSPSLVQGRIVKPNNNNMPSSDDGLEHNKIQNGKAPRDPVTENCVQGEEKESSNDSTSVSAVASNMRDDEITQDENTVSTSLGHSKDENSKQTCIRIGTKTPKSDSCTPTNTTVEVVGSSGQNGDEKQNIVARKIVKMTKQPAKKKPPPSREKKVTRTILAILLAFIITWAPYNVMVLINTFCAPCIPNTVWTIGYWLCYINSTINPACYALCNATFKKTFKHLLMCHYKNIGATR

[6] = molecular target: T5, Muscarinic acetylcholine receptor M2 (Homo sapiens, UniProt P08172); assay: Antagonist activity against human cloned muscarinic M2 receptor expressed in CHO cells assessed as inhibition of acetylcholine-induced calcium mobilization by FLIPR; format: functional, cell-based
T5 sequence (P08172 whole entry): T4 sequence (whole entry)

[7] = molecular target: T5, Muscarinic acetylcholine receptor M2; assay: Antagonist activity against human cloned muscarinic M2 receptor expressed in CHO cells assessed as inhibition of acetylcholine-induced calcium mobilization by measuring ratio of acetylcholine EC50 in presence and absence of compound by FLIPR assay; format: functional, cell-based; conditions: read-out: pA2 (converted)
Summary of the method: (§2)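 Run as pA2 determination on FLIPR in CHO cells expressing human M1 or M2 receptor: ACh concentration–response run with and without a single concentration of compound, calcium mobilization read, and the ratio of ACh EC50 values used to derive pA2.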

[8] = molecular target: T2, Muscarinic acetylcholine receptor M3; assay: Displacement of [3H]N-methyl Scopolamine from human cloned muscarinic M3 receptor expressed in CHO cell membrane; format: cell membranes
Summary of the method: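 SPA-format competition binding on membranes from CHO cells expressing the human M3 receptor, against 0.5 nM [3H]-N-methyl scopolamine. Ki values are the mean of two or more independent assays.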

Mus musculus [9] = assay: Bronchoprotection in Balb/C mouse bronchoconstriction model assessed as inhibition of aerosolized methacholin-induced bronchoconstriction at 50 ug administered intranasally 24 hrs before methacholin challenge; format: functional
Summary of the method: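 Conscious mice given compound by inhalation at 50 µg per mouse 24 h before challenge with aerosolized methacholine; bronchoconstriction inhibition recorded.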

[10] = molecular target: T5, Muscarinic acetylcholine receptor M2; assay: Displacement of [3H]N-methyl Scopolamine from human cloned muscarinic M2 receptor expressed in CHO cell membrane; format: cell membranes
Summary of the method: (§3)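 SPA format with CHO cell membrane preparations bearing human M1 or M2 receptor; competition versus 0.5 nM [3H]-N-methyl scopolamine; Ki reported; mean of two or more independent assays.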

[11] = molecular target: T2, Muscarinic acetylcholine receptor M3; assay: Antagonist activity against human cloned muscarinic M3 receptor expressed in CHO cells assessed as inhibition of acetylcholine-induced calcium mobilization by measuring ratio of acetylcholine EC50 in presence and absence of compound by FLIPR assay; format: functional, cell-based; conditions: read-out: pA2 (converted)
Summary of the method: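 CHO cells expressing cloned human M3 receptor, stimulated with ACh. Calcium mobilization read by a standard FLIPR protocol. ACh EC50 was measured with and without a single concentration of compound, and pA2 was derived from the ratio of the EC50s.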

[12] = molecular target: T3, Muscarinic acetylcholine receptor M1; assay: Displacement of [3H]N-methyl Scopolamine from human cloned muscarinic M1 receptor expressed in CHO cell membrane; format: cell membranes; summary of the method: as §3
[13] = molecular target: T3, Muscarinic acetylcholine receptor M1; assay: Antagonist activity against human cloned muscarinic M1 receptor expressed in CHO cells assessed as inhibition of acetylcholine-induced calcium mobilization by measuring ratio of acetylcholine EC50 in presence and absence of compound by FLIPR assay; format: functional, cell-based; conditions: read-out: pA2 (converted); summary of the method: as §2
Mus musculus [14] = assay: Bronchoprotection in Balb/C mouse bronchoconstriction model assessed as inhibition of aerosolized methacholin-induced bronchoconstriction at 5 ug administered intranasally 24 hrs before methacholin challenge; format: functional
Mus musculus [15] = assay: Bronchoprotection in Balb/C mouse bronchoconstriction model assessed as inhibition of aerosolized methacholin-induced bronchoconstriction administered intranasally before 5 hrs before methacholin challenge; format: functional, organism-based
Summary of the method: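 Balb/C mice (n = 4) dosed intranasally across a dose range (µg/mouse), challenged 5 h later with aerosolized methacholine 30 mg/ml for 2 min; Penh by whole-body plethysmography over 5 min; ratio of post-drug to pre-drug Penh (1.0 = 0% inhibition, 0.0 = 100%); ED50 from dose–response.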

Mus musculus [16] = assay: Bronchoprotection in Balb/C mouse bronchoconstriction model assessed as inhibition of aerosolized methacholin-induced bronchoconstriction at 5 ug administered intranasally before 0.25 to 48 hrs before methacholin challenge; format: functional, organism-based
Summary of the method: (§4)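 Balb/C mice (n = 4) dosed intranasally at 0.5 or 5.0 µg per mouse, then challenged with aerosolized methacholine 30 mg/ml for 2 min at 0.25–48 h after dosing; Penh by plethysmography over 5 min, expressed as post-drug/pre-drug Penh ratio.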

Mus musculus [17] = assay: Bronchoprotection in Balb/C mouse bronchoconstriction model assessed as inhibition of aerosolized methacholin-induced bronchoconstriction at 0.5 ug administered intranasally before 0.25 to 48 hrs before methacholin challenge; format: functional, organism-based; summary of the method: as §4

| Compound | Activity [1] | IC50 [2] [nM] | IC50 [3] [nM] | Activity [4] | Activity [5] | IC50 [6] [nM] | Kb [7] [nM] | Ki [8] [nM] | inhibition (INH) (Mus musculus [9]) [%] | Ki [10] [nM] | Kb [11] [nM] | Ki [12] [nM] | Kb [13] [nM] | inhibition (INH) (Mus musculus [14]) [%] | Activity (Mus musculus [15]) | Activity (Mus musculus [16]) | Activity (Mus musculus [17]) |
| --- | --- | --- | --- | --- | --- | --- | --- | --- | --- | --- | --- | --- | --- | --- | --- | --- | --- |
| CN1[C@@H]2CC[C@H]1C[C@@H](CC(CNC(=O)NCc1ccccc1)(c1ccccc1)c1ccccc1)C2 | inactive | 1340 | 1020 | inactive | inactive | 1270 |  |  |  |  |  |  |  |  |  |  |  |
| CN1[C@@H]2CC[C@H]1C[C@@H](CC(CNC(N)=O)(c1ccccc1)c1ccccc1)C2 | inactive | 6400 | 3830 | inactive | inactive | 5340 |  |  |  |  |  |  |  |  |  |  |  |
| CC(=O)NCC(C[C@H]1C[C@H]2CC[C@@H](C1)N2C)(c1ccccc1)c1ccccc1 | inactive | 2900 | 2200 | inactive | inactive | 3480 |  |  |  |  |  |  |  |  |  |  |  |
| CN1[C@@H]2CC[C@H]1C[C@@H](CC(CNS(C)(=O)=O)(c1ccccc1)c1ccccc1)C2 | inactive | 2730 | 1600 | inactive | inactive | 2120 |  |  |  |  |  |  |  |  |  |  |  |
| CN1[C@@H]2CC[C@H]1C[C@@H](CC(O)(c1ccccc1)c1ccccc1)C2 | inactive | < 10 | < 10 | inactive | inactive | < 10 | 3.98 | 2 | <5 | 6.31 | 2.51 | 0.501 | 0.794 |  |  |  |  |
| CN1[C@@H]2CC[C@H]1C[C@@H](CC(c1ccccc1)(c1ccccc1)c1ccccc1)C2 | inactive | 206 | 105 | inactive | inactive | 1200 |  |  |  |  |  |  |  |  |  |  |  |
| CN1[C@@H]2CC[C@H]1C[C@@H](CC(C(=O)NCc1ccccc1)(c1ccccc1)c1ccccc1)C2 | inactive | 839 | 596 | inactive | inactive | 545 |  |  |  |  |  |  |  |  |  |  |  |
| CN1[C@@H]2CC[C@H]1C[C@@H](CC(C(=O)O)(c1ccccc1)c1ccccc1)C2 | inactive | 687 | 277 | inactive | inactive | 240 |  |  |  |  |  |  |  |  |  |  |  |
| C[N+]1(C)[C@@H]2CC[C@H]1C[C@@H](CC(O)(c1ccccc1)c1ccccc1)C2.[Br-] | inactive | < 10 | < 10 | inactive | inactive | < 10 | 0.501 | 3.16 |  | 3.98 | 0.501 | 1.58 | 0.251 | 34 |  |  |  |
| C[N+]1(C)[C@@H]2CC[C@H]1C[C@@H](CC(C#N)(c1ccccc1)c1ccccc1)C2.[Br-] | inactive | < 10 | < 10 | inactive | inactive | < 10 | 0.0501 | 0.0631 |  | 0.158 | 0.02 | 0.0501 | 0.00398 | >95 | Dose-dependent effect | Active | Active |
| CCNC(=O)NCC(C[C@H]1C[C@H]2CC[C@@H](C1)N2C)(c1ccccc1)c1ccccc1 | inactive | 1940 | 1280 | inactive | inactive | 1550 |  |  |  |  |  |  |  |  |  |  |  |
| CN1[C@@H]2CC[C@H]1C[C@@H](CC(CNS(=O)(=O)c1ccccc1)(c1ccccc1)c1ccccc1)C2 | inactive | 1060 | 770 | inactive | inactive | 458 |  |  |  |  |  |  |  |  |  |  |  |
| C[N+]1(C)[C@@H]2CC[C@H]1C[C@@H](CC(CO)(c1ccccc1)c1ccccc1)C2.[Br-] | inactive | < 10 | < 10 | inactive | inactive | < 10 | 5.01 | 2.51 |  | 3.98 | 3.16 | 1.26 | 1.58 | 23 |  |  |  |
| CN1[C@@H]2CC[C@H]1C[C@@H](CC(C#N)(c1ccccc1)c1ccccc1)C2 | inactive | < 10 | < 10 | inactive | inactive | < 10 | 0.316 | 0.158 |  | 0.501 | 0.0631 | 0.1 | 0.0158 | 11 |  |  |  |
| CN1[C@@H]2CC[C@H]1C[C@@H](CC(CO)(c1ccccc1)c1ccccc1)C2 | inactive | < 10 | < 10 | inactive | inactive | < 10 | 6.31 | 2.51 |  | 12.6 | 3.98 | 1 | 1.26 | 15 |  |  |  |

Reference: ChEMBL document CHEMBL1153488, “Discovery of (3-endo)-3-(2-cyano-2,2-diphenylethyl)-8,8-dimethyl-8-azoniabicyclo[3.2.1]octane bromide as an efficacious inhaled muscarinic acetylcholine receptor antagonist for the treatment of COPD” (Bioorg Med Chem Lett, 2009)
